Laboratory results: ChEMBL document CHEMBL1150625, “New terpenoid constituents from Eunicea pinta” (J Nat Prod, 2002)
≈ marks a conversion by molar mass, not a printed value. Calls of active or inactive are those of the source. No cut-off for these calls is given here.

How the values were obtained:
[1] = system: MOLT-4; assay: Cytotoxicity against human MOLT4 cells; format: functional, cell-based
In short: (§1)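 Tested in vitro in the NCI 60 human tumour cell-line panel, with the screen run at the National Cancer Institute. Growth inhibition was read for each line and reported as IC50 in µg/mL.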

[2] = system: SR; assay: Cytotoxicity against human SR cells; format: functional, cell-based; in short: as §1
[3] = system: Mycobacterium tuberculosis; assay: Antitubercular activity against Mycobacterium tuberculosis H37Rv assessed as inhibition of microbial growth at 6.25 ug/mL; format: functional
[4] = system: A498; assay: Cytotoxicity against human A498 cells; format: functional, cell-based; in short: as §1
[5] = system: ACHN; assay: Cytotoxicity against human ACHN cells; format: functional, cell-based; in short: as §1
[6] = system: CAKI-1; assay: Cytotoxicity against human Caki1 cells; format: functional, cell-based; in short: as §1
[7] = system: TK-10; assay: Cytotoxicity against human TK10 cells; format: functional, cell-based; in short: as §1
[8] = system: NCI-H322M; assay: Cytotoxicity against human NCI-H322M cells; format: functional, cell-based; in short: as §1

C=C1C(=O)O[C@H]2C(=O)[C@H](C)CCC[C@](C)(OO)/C=C/C[C@@]3(C)O[C@@H]3C[C@@H]12 [UPROLIDE H]
IC50 [1]: 0.01 µg/mL (≈ 0.0274 µM) | IC50 [2]: 0.07 µg/mL (≈ 0.192 µM) | inhibition [3]: inactive

C=C[C@H]1CC[C@H]2[C@@H]3CC=C4C[C@@H](O[C@@H]5OC[C@@H](O)[C@H](O)[C@H]5O)CC[C@]4(C)[C@H]3CC[C@]12C
IC50 [4]: 4.2 µg/mL (≈ 9.71 µM) | IC50 [5]: 2.8 µg/mL (≈ 6.47 µM) | IC50 [6]: 6.6 µg/mL (≈ 15.3 µM) | inhibition at 6.25 µg/mL [3]: 52%

C=C1C(=O)O[C@H]2C(=O)[C@H](C)CCC/C(C)=C/CC[C@@]3(C)O[C@@H]3C[C@@H]12
IC50 [7]: 0.13 µg/mL (≈ 0.391 µM) | IC50 [8]: 0.9 µg/mL (≈ 2.71 µM)

C=C1C(=O)OC2C(=O)[C@H](C)CCC/C(C)=C/CC[C@@]3(C)O[C@@H]3C[C@@H]12 (stereo not given in full)
inhibition [3]: inactive
